According to EPA's CvTdb concentration-time database:

How the values were obtained:
rat [1] = assay: concentration in expired air after dosing; settings: dosed: 1,1,2-trichloroethane, 501 ppm, inhalation, duration: 6 hr
rat [2] = assay: concentration in expired air after dosing; settings: dosed: 1,1,2-trichloroethane, 501 ppm, inhalation, duration: 6 hr; remark: listed apart in the source
human [3] = assay: concentration in blood after dosing; negative times count back from the end of exposure; settings: inhalation, duration: 2 hr
In short: (§1)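 A PubMed search, classifier screening and manual review identified published in vivo toxicokinetic studies, which together with two structured collections supplied concentration-versus-time and amount-versus-time points. Points were mostly digitised from plot screenshots with WebPlotDigitizer, otherwise copied from tables. Dose, route, subject details and medium were hand-curated from each paper, and sampling and analytical methods are those of the sources, often unreported.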

human [4] = assay: concentration in blood after dosing; settings: dosed: 1,2,4-trimethylbenzene, inhalation, duration: 2 hr
In short: as §1

rat [5] = assay: concentration in blood after dosing; settings: dosed: 1,3-butadiene, inhalation, duration: 6 hr, Sprague Dawley
human [6] = assay: concentration in expired air after dosing; negative times count back from the end of exposure; settings: dosed: 1,3-butadiene, 5 ppm, inhalation, duration: 120 min
In short: as §1

rat [7] = assay: concentration in plasma after dosing; settings: dosed: benzo[a]pyrene, inhalation, duration: 4 hr, F344
rat [8] = assay: concentration in lung after dosing; settings: dosed: benzo[a]pyrene, inhalation, duration: 4 hr, F344

ClCC(Cl)Cl [1,1,2-trichloroethane]
concentration in expired air [ng/mL]
Settings | rat [1] | rat [2]
0.1604 h | – | 149
0.3009 h | – | 215
0.4836 h | 248 | 275
0.7365 h | 321 | 258
0.9895 h | 250 | 331
1.495 h | 233 | 272
2.493 h | 201 | –
2.507 h | – | 253
3.491 h | 225 | –
3.505 h | – | 180
3.996 h | 197 | 164
4.488 h | 185 | –
4.502 h | – | 139
4.98 h | 134 | 152
6.498 h | 67.1 | 75.2
6.989 h | 42.2 | 51.8
7.481 h | 36.1 | –
7.495 h | – | 24.6
7.987 h | 21.3 | 14.7
8.985 h | 11.1 | 6.7
9.996 h | 3.53 | 5.67
10.98 h | 2.46 | 3.53
13 min | 204 | –
223 s | 110 | –

Cc1ccc(C)c(C)c1 [1,2,4-trimethylbenzene]
concentration in blood [µM], human [3], dosed: 1,2,4-trimethylbenzene
Settings | 2 ppm | 25 ppm
0.1241 h | 0.249 | –
0.1793 h | – | 3.64
0.2345 h | 0.237 | –
0.2621 h | – | 3.11
0.5655 h | 0.164 | 2.42
0.9793 h | 0.0872 | –
1.062 h | – | 1.61
1.476 h | 0.0951 | –
1.531 h | – | 1.36
1.972 h | – | 0.989
2.524 h | 0.0753 | 0.863
2.966 h | 0.0515 | –
3.186 h | – | 0.79
3.517 h | – | 0.683
3.959 h | – | 0.614
11.99 h | – | 0.171
21.97 h | – | 0.134
248 s | 0.288 | 4.17

concentration in blood [µM], human [3], dosed: 1,2,4-trimethylbenzene, during exposure
Settings | 2 ppm | 25 ppm
-248 s | – | 7.99
-50 s | 0.552 | –
-1.917 h | – | 2.54
-1.89 h | 0.147 | –
-1.752 h | – | 3.54
-1.724 h | 0.231 | –
-1.476 h | 0.291 | 4.46
-1.255 h | – | 6.03
-1.228 h | 0.327 | –
-1.007 h | – | 6.09
-0.9793 h | 0.409 | –
-0.7862 h | – | 6.91
-0.731 h | 0.433 | –
-0.4828 h | 0.516 | –
-0.4552 h | – | 7.54
-0.2897 h | – | 7.18
-0.2345 h | 0.506 | –

concentration in blood [µM], human [4]
Settings | 0.1793 h | 0.2345 h | 0.5655 h | 0.5931 h | 1.503 h | 2.579 h | 3.572 h
2 ppm | – | 0.0677 | 0.0526 | – | – | – | –
25 ppm | 0.97 | – | – | 0.459 | 0.658 | 0.404 | 0.314

C=CC=C [1,3-butadiene]
Settings | concentration in blood [µM] | concentration in expired air [ppm]
human [6], -0.1653 h, during exposure | – | 4.58
human [6], -0.3284 h, during exposure | – | 4.31
human [6], -0.6614 h, during exposure | – | 4.14
human [6], -0.8313 h, during exposure | – | 3.79
human [6], -0.9977 h, during exposure | – | 3.77
human [6], -1.168 h, during exposure | – | 4.56
human [6], -1.331 h, during exposure | – | 4.38
human [6], -1.501 h, during exposure | – | 3.62
human [6], -1.67 h, during exposure | – | 4.25
human [6], -1.834 h, during exposure | – | 3.95
rat [5], 1.898 h, 63 ppm | 1.29 | –
rat [5], 1.898 h, 616 ppm | 15.3 | –
rat [5], 1.898 h, 1249 ppm | 31.2 | –
rat [5], 2.9 h, 63 ppm | 1.4 | –
rat [5], 2.9 h, 616 ppm | 17.2 | –
rat [5], 2.9 h, 1249 ppm | 35.4 | –
rat [5], 3.895 h, 63 ppm | 1.25 | –
rat [5], 3.895 h, 616 ppm | 16.5 | –
rat [5], 3.903 h, 1249 ppm | 38.7 | –
rat [5], 5.893 h, 616 ppm | 18.5 | –
rat [5], 5.901 h, 63 ppm | 1.26 | –
rat [5], 5.901 h, 1249 ppm | 39.6 | –
rat [5], 5.931 h, 1249 ppm | 9.11 | –
rat [5], 5.962 h, 1249 ppm | 6 | –
rat [5], 5.977 h, 63 ppm | 0.342 | –
rat [5], 5.993 h, 616 ppm | 4.05 | –
rat [5], 6.016 h, 1249 ppm | 7.44 | –
rat [5], 6.077 h, 63 ppm | 0.286 | –
rat [5], 6.092 h, 616 ppm | 2.8 | –
rat [5], 6.092 h, 1249 ppm | 4.21 | –
rat [5], 6.176 h, 1249 ppm | 4.26 | –
rat [5], 6.184 h, 616 ppm | 3.1 | –
rat [5], 6.23 h, 63 ppm | 0.198 | –
rat [5], 6.314 h, 63 ppm | 0.181 | –
rat [5], 6.329 h, 616 ppm | 2.35 | –
rat [5], 6.391 h, 63 ppm | 0.101 | –

human [6]
Settings | concentration in expired air [ppm]
0.1234 h | 0.329
0.1404 h | 0.298
0.1642 h | 0.278
0.1948 h | 0.278
0.2288 h | 0.267
0.2661 h | 0.267
0.3375 h | 0.226
0.402 h | 0.206
0.436 h | 0.185
0.4734 h | 0.175
0.5006 h | 0.144
0.5447 h | 0.144
0.6059 h | 0.144
0.6602 h | 0.123
0.701 h | 0.123
0.7588 h | 0.103
0.8029 h | 0.103
0.8505 h | 0.0823
0.9049 h | 0.0823
16 s | 4.55
77 s | 0.782
126 s | 0.535
200 s | 0.473
249 s | 0.35
334 s | 0.37

CCCCOCCO [2-butoxyethanol]
human [3], dosed: 2-butoxyethanol, 20 ppm
Settings | concentration in blood [µM]
0.1474 h | 4.33
0.3298 h | 3.31
0.4842 h | 3.42
0.6526 h | 2.2
1.004 h | 1.41
1.326 h | 1
1.663 h | 1.09
1.986 h | 0.987
25 s | 7.2
227 s | 4.22

human [3], dosed: 2-butoxyethanol, 20 ppm, during exposure
Settings | concentration in blood [µM]
-1.916 h | 2.83
-1.832 h | 2.77
-1.677 h | 4.53
-1.34 h | 5.02
-1.018 h | 7.01
-0.6807 h | 7.2
-0.3438 h | 7.4

Oc1ccc2cc3ccc4cccc5ccc(c2c1)c3c45 [9-hydroxy benzo[a]pyrene]
Settings | concentration in lung, 0.05 h [ng/mL] | concentration in lung, 1 h [ng/mL] | concentration in lung, 2 h [ng/mL] | concentration in lung, 4 h [ng/mL] | concentration in plasma, 0.5 h [ng/mL] | concentration in plasma, 1 h [ng/mL] | concentration in plasma, 2 h [ng/mL] | concentration in plasma, 4 h [ng/mL]
rat [7], 0.1 mg/m^3, female | – | – | – | – | 0.0614 | 0.243 | 0.122 | 0.00678
rat [7], 0.1 mg/m^3, male | – | – | – | – | 0.1 | 0.302 | 0.102 | 0.0105
rat [7], 1 mg/m^3, female | – | – | – | – | 0.339 | 5.95 | 0.303 | 0.00674
rat [7], 1 mg/m^3, male | – | – | – | – | 0.606 | 8.58 | 0.97 | 0.00272
rat [7], 2.5 mg/m^3, female | – | – | – | – | 4.93 | 29.3 | 5.63 | 0.276
rat [7], 2.5 mg/m^3, male | – | – | – | – | 5.6 | 33.1 | 7.14 | 0.363
rat [8], 0.1 mg/m^3, female | 0.389 | 3.61 | 0.814 | 0.209 | – | – | – | –
rat [8], 0.1 mg/m^3, male | 0.387 | 3.82 | 1.62 | 0.206 | – | – | – | –
rat [8], 1 mg/m^3, female | 11.8 | 15.5 | 14.6 | 1.6 | – | – | – | –
rat [8], 1 mg/m^3, male | 4.34 | 14.2 | 4.36 | 2.55 | – | – | – | –
rat [8], 2.5 mg/m^3, female | 23.9 | 52.2 | 12.3 | 1.49 | – | – | – | –
rat [8], 2.5 mg/m^3, male | 21.7 | 48.1 | 8.15 | 3.18 | – | – | – | –
